From the RNAGym collection of RNA variant scans (doi:10.1038/s41586-018-0170-7)

B1: tRNA (parent)
chain: GUUCCGUUGGCGUAAUGGUAACGCGUCUCCCUCCUAAGGAGAAGACUGCGGGUUCGAGUCCCGUACGGAACG

Variants of: B1
Assay: yeast fitness, log relative to wild type (ln ratio); higher = fitter; tRNA-Arg(CCU), competitive growth, 37 C, 1 M NaCl
Summary of the method: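 BY4742 cells without the chromosomal tRNA-Arg(CCU) gene carried a combinatorial variant library on a HIS3 centromeric plasmid, from two independent transformations. After 4 generations in SC-HIS at 30 °C, pools spent ~6.5 generations (~26.5 h) in SC-HIS 1M NaCl at 37 °C, giving three outputs per input, and 125 bp paired-end Illumina reads counted the variants. Fitness is the natural log of each genotype's generations over the wild type's, with generations taken as OD-scaled log2 output/input frequency weighted by inverse variance across replicates.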

| Variant | yeast fitness (ln) |
| --- | --- |
| G1A G6A C27U C66A A70U C71U | -0.292 |
| U2G G6U C27U A43C C46U C66U A69G A70G | -0.318 |
| U2G G6U C27U A43C C66A A70G C71U | -0.253 |
| C27U C66A A70G C71U | -0.194 |
| G1A U2C C27U A43C A69G A70U | -0.307 |
| G1A U2G A43C C66U A69G A70U | -0.287 |
| U2G C66A A70G | -0.0918 |
| U2G G6A C27U A43C C66A A70U | -0.176 |
| U2G G6A C27U A43C C66A A70G | -0.195 |
| C27U C46U C66A A69G A70G C71U | -0.156 |
| G1A C27U A43C A69G A70U | -0.389 |
| U2G G6U A43C C66A A69G A70U | -0.185 |
| C27U A43C C46U A69G A70G | -0.0876 |
| G6U C27U A43C C46U C66A A70U | -0.382 |
| G1A U2C C27U C66U A70G | -0.0715 |
| G6U C27U A43C C46U C66U A69G A70G C71U | -0.444 |
| U2G C27U A43C C66A A70G | -0.179 |
| U2G C46U A70G | -0.0123 |
| U2G G6U C27U C46U C66U A69G A70U C71U | -0.336 |
| G1A U2C C46U C66A A70U | -0.0262 |
| G1A U2G G6U C27U | -0.148 |
| U2C G6U C27U C46U C66U A69G A70U C71U | -0.546 |
| U2C C46U C66A | -0.0347 |
| G6A A43C C46U C66U A69G | -0.0394 |

| Variant | yeast fitness (ln) |
| --- | --- |
| U2C C27U A43C C66U A69G C71U | -0.388 |
| G1A G6U A43C C66A C71U | -0.0965 |
| U2G G6U C27U A43C C66A A69G A70U C71U | -0.382 |
| C27U C46U C66U A69G A70G | -0.197 |
| U2C C27U A43C C46U C66U A69G A70U C71U | -0.46 |
| U2C G6U A43C C46U C66A A70U | -0.21 |
| G6U C27U A43C C66U A69G A70G | -0.528 |
| U2C C66U A70U | -0.0706 |
| C66A A70G C71U | -0.0666 |
| G6A C27U C66A A69G A70U C71U | -0.0879 |
| U2G A43C C46U C66A A70G C71U | -0.165 |
| G1A U2C A43C C66A A70G C71U | -0.128 |
| G1A U2G G6U A70G C71U | -0.256 |
| G1A U2G G6A C27U A69G A70G | -0.428 |
| U2G G6U C46U C66U A70G C71U | -0.152 |
| G1A U2C A43C A69G A70G | -0.151 |
| G1A U2G G6U C27U C66U A70G C71U | -0.325 |
| G1A U2C C27U C46U C66U A69G A70G C71U | -0.174 |
| G1A U2G G6U A70G | -0.235 |
| G1A U2G G6U A70U | -0.166 |
| U2G G6A | -0.00406 |
| C27U A43C C46U C66A A70G C71U | -0.101 |
| G1A G6U C27U A43C C46U C66A A70G | -0.319 |
| G6A C46U | -0.0181 |

| Variant | yeast fitness (ln) |
| --- | --- |
| G1A U2G G6U C27U C66U A69G A70G | -0.333 |
| G1A C27U C66U A69G A70U | -0.295 |
| A43C C46U A70G C71U | -0.168 |
| G1A G6U C27U C46U A70U C71U | -0.278 |
| U2G C27U A43C C66A A69G A70G | -0.42 |
| G1A U2C A43C A70G C71U | -0.011 |
| U2C G6U C46U C66A A69G A70G C71U | -0.0159 |
| G1A C27U C46U A69G A70U | -0.118 |
| G1A C46U C66U | -0.118 |
| G6A C27U C66U A69G A70G C71U | -0.256 |
| G1A G6U C66U | -0.126 |
| G1A G6U C66A | -0.0927 |
| G1A G6U A43C C46U | -0.155 |
| G1A U2C C27U A43C C46U C66U A69G A70U C71U | -0.464 |
| U2C C27U C46U A70U | -0.0474 |
| G1A G6U A43C C46U C66A A69G C71U | -0.198 |
| G1A U2C G6U C27U A70U | -0.134 |
| G1A C46U A69G A70G | -0.127 |
| G1A G6U C46U C66A A69G A70G | -0.158 |
| G1A U2G G6U C27U A70U C71U | -0.305 |
| G1A U2G G6A A43C C71U | -0.276 |
| G1A U2C G6U C66U A70G C71U | -0.0525 |
| G1A U2G G6A C27U A43C C46U C66A A70G C71U | -0.478 |
| G1A G6A C27U A43C C66U A69G A70G C71U | -0.487 |

| Variant | yeast fitness (ln) |
| --- | --- |
| U2C G6A C66U A69G | -0.271 |
| G1A G6A C46U C66U | -0.072 |
| G1A U2G G6U C27U C46U A69G C71U | -0.26 |
| G1A U2G C27U A43C C46U C66U A69G A70U | -0.462 |
| G6A C27U A43C A69G A70G | -0.264 |
| U2G C27U A43C C66U C71U | -0.364 |
| G1A G6U C27U A43C C46U C66U A70G C71U | -0.596 |
| G1A U2G G6A C46U A69G A70U C71U | -0.259 |
| G1A G6U C27U A69G A70U | -0.29 |
| G1A U2G C27U A43C C66U | -0.123 |
| G1A U2C G6A C27U C66U A70U | -0.141 |
| G1A U2G C27U A43C A69G A70G | -0.263 |
| U2C G6A | 0.0247 |
| U2G C27U A69G A70U C71U | -0.518 |
| U2C C66U A70G C71U | -0.0234 |
| U2C G6U C27U C46U A69G C71U | -0.232 |
| U2C C27U A43C C46U C66U A69G C71U | -0.281 |
| U2C A43C C46U A70U | -0.0182 |
| G1A U2C G6U C66U A70U | -0.153 |
| G1A G6U A43C C46U A69G C71U | -0.263 |
| U2G C46U A70U C71U | -0.0115 |
| U2G C27U A43C C66A A69G C71U | -0.355 |
| U2G G6A C27U A43C C66A A70U C71U | -0.473 |
| G1A C46U C66U A69G C71U | -0.763 |

| Variant | yeast fitness (ln) |
| --- | --- |
| U2G G6U C27U A43C C66A A69G A70G | -0.219 |
| G1A U2G G6U A43C A70G C71U | -0.323 |
| G1A U2G G6A C27U C46U A70G | -0.237 |
| U2C C46U A70U C71U | -0.0871 |
| G1A G6U C27U A69G C71U | -0.371 |
| G1A U2C A43C A69G C71U | -0.202 |
| G1A U2G A69G A70G C71U | -0.438 |
| U2C G6A A43C C66U A70U C71U | -0.305 |
| G1A U2C A70U | -0.096 |
| U2C G6U C27U C71U | -0.147 |
| G1A U2G G6A C27U C46U A70G C71U | -0.244 |
| G1A C27U A43C C46U C66U A70U C71U | -0.469 |
| U2C G6A C66U A70G C71U | -0.0109 |
| G6U C27U | -0.111 |
| G1A A43C C66A A70G C71U | -0.164 |
| G1A U2G G6A C27U A43C C46U C66U A70U C71U | -0.645 |
| G1A U2G G6A A43C C46U C66U A69G A70G | -0.275 |
| G1A U2G C66U A70G C71U | -0.187 |
| G1A U2C G6A C27U A43C C46U C66U A69G A70G | -0.0972 |
| U2C G6U C27U A43C C66A A69G A70G | -0.156 |
| U2C G6A A43C C46U C66U A69G A70G C71U | -0.0188 |
| G1A U2G C27U C66U A69G C71U | -0.395 |
| G6A C46U A69G A70U | -0.176 |
| G6A C46U A69G A70G | -0.18 |

| Variant | yeast fitness (ln) |
| --- | --- |
| U2G G6U C27U C46U A69G A70U C71U | -0.387 |
| G1A G6U C27U C46U C66A | -0.32 |
| G1A G6U A43C A70U | -0.247 |
| U2C G6U A43C C46U C66U A69G A70G C71U | -0.169 |
| U2C G6U A43C C66A A69G A70U C71U | -0.321 |
| U2G G6A A43C C46U C66U C71U | -0.212 |
| G1A U2C G6U C27U A43C C66U A69G A70U C71U | -0.42 |
| G6A C27U C46U C66U A70G C71U | -0.387 |
| U2C G6U C66U A69G C71U | -0.176 |
| C27U A43C A69G A70G C71U | -0.142 |
| U2G G6U C27U A43C C46U C66A A70U | -0.017 |
| G6A A43C C46U C66U A69G A70G C71U | -0.24 |
| G1A C27U A43C C46U C66U | -0.199 |
| G1A U2C G6U C27U C46U A69G A70U | -0.219 |
| U2C A43C C66A A70U C71U | -0.275 |
| G1A U2G C27U A43C C46U C66A A69G C71U | -0.315 |
| G1A G6A C27U A43C A69G A70G C71U | -0.33 |
| U2C C27U A43C C46U C66U A70G C71U | -0.406 |
| G1A U2G G6A C27U C46U A70U C71U | -0.15 |
| G6U C27U C46U C66A C71U | -0.0489 |
| G1A U2C G6U C27U C66A A70G | -0.141 |
| U2G G6A C46U C66A A70G C71U | -0.148 |
| U2G G6A C27U A43C C66A A69G A70U C71U | -0.548 |
| U2G G6U C66A A70G C71U | -0.249 |

| Variant | yeast fitness (ln) |
| --- | --- |
| G1A G6A C27U C46U A69G A70G | -0.224 |
| G1A G6A C46U C66A A69G A70G C71U | -0.151 |
| G1A U2G A43C C46U C66A A69G A70U | -0.252 |
| G6A C27U C66A | -0.192 |
| U2C G6U C27U A43C C46U C66U A69G A70U | -0.3 |
| G1A U2C C66A A70G C71U | -0.208 |
| G6A C46U C66U A69G | -0.0205 |
| G1A U2C G6A C27U A43C C46U A69G A70G C71U | -0.0929 |
| U2C G6U A43C A69G A70G | -0.143 |
| G1A U2C C27U A43C C46U A69G A70U | -0.0492 |
| G1A U2G G6U C27U C66U A70U C71U | -0.434 |
| G6A C27U A70U C71U | -0.227 |
| G6U C27U A43C C46U C66A A69G A70G C71U | -0.312 |
| U2G A43C C46U A70U | 0.00593 |
| U2G G6U A43C A70U C71U | -0.215 |
| G6A C27U C46U C66U A69G A70U C71U | -0.302 |
| U2G A43C C71U | -0.102 |
| G6U C27U A69G A70G C71U | -0.394 |
| G6U C27U A43C | -0.197 |
| G1A C27U A43C C46U C66A A70G | -0.248 |
| U2G G6A C27U A43C C46U A70U C71U | -0.176 |
| G1A U2C G6A C46U A69G A70U | -0.0526 |
| C27U A43C C46U C66A A69G A70U C71U | -0.366 |
